rRNA inh HTS = selective bacterial rRNA inhibition in E. coli. hit rate 1.6% among 350,000. E. coli WT GFP vs humanized-ribosome RFP mutants, fluorescence, 24 h; active compounds read low; DMSO median 0, no signal -100. AID 720706. GFP signal change (wild-type ribosome), % (test concentration not listed);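 active = significant combined selectivity score with lowered wild-type GFP, culture density cut under 30%, mutant RFP and density less affected; inactive = any of these conditions unmet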
Cneo AK release = causes C. neoformans cell lysis; AID 651654; lysis activity, % at 15 µM; hit rate 0.2% among 360,000; adenylate kinase release luminescence, 4 h; normalised: neutral wells 0, clomiphene wells 100;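 active = mean lysis activity across replicates of at least 80%, whatever share of replicates individually reach that level; inactive = mean lysis activity below 80%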
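Material – log-phase Cryptococcus neoformans yeast cells · Input – 5 × 10^6 yeast cells/mL · Medium – fresh YPD growth medium · Doses – single compound concentration per well · Timing – static 4 h at 37 °C with compound, 1 h detection · Detection – adenylate kinase release luminescence · Read-out – signal increase indicating cell lysis · Control set – Clomiphene as positive lysis control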
RAD52 inh = inhibitors of human RAD52 DNA annealing; P43351; recombinant RAD52 DNA annealing, FRET fluorescence; inhibition, % at 18.7 µM; hit rate 0.46% among 360,000; AID 651710;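 active = every replicate showing at least 50% inhibition; inconclusive = mean inhibition at least 50% but not in every replicate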
PglD inh = inhibitors of Campylobacter jejuni PglD acetyltransferase; purified PglD enzyme, DTNB colorimetric CoA detection; inhibition, % at 12.5 µM; hit rate 0.098% among 360,000; AID 602405; in the data active = inhibition above about 16%, passing the limit was not always enough; inconclusive = no clear call, values can overlap the other calls
RAD54 inh = RAD54 (human) branch migration inhibition; Q92698; RAD54 Holliday junction branch migration, FAM/BHQ fluorescence; inhibition, % at 10.4 µM; hit rate 0.14% among 360,000;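 active = mean normalized replicate activity at least 40 and at least half of replicates scoring 40 or more; inconclusive = only one of the two criteria met; inactive = mean below 40 and under half of replicates reaching 40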;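 note: inhibitors cause a drop in the FAM fluorescence signal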
Target sequence (Q92698 whole entry, looked up): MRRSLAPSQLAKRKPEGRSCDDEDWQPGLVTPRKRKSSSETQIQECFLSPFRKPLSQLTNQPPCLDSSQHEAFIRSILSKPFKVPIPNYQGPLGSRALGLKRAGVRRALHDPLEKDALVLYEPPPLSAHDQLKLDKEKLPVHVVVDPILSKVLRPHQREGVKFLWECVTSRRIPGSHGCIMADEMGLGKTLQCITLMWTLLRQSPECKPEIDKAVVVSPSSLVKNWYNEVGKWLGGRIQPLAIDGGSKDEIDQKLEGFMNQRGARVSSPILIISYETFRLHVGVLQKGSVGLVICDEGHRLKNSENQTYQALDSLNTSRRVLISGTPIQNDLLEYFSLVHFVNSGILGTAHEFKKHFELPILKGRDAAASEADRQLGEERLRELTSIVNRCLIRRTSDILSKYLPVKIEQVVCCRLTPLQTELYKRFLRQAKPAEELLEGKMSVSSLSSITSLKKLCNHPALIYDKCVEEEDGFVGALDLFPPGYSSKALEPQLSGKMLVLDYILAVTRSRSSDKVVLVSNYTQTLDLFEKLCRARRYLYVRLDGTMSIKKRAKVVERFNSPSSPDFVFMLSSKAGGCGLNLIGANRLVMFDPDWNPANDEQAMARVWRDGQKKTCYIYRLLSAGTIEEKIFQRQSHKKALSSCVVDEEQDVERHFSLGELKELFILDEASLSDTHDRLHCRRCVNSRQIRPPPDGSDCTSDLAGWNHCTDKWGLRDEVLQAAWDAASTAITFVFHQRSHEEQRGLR
DNA binder FP = binds DNA, flagging false RAD52 inhibitor hits; hit rate 8% among 1,000; AID 652128; Salmon sperm DNA/acridine orange FP displacement, DNA binding; AC50, µM; shares compounds with RAD52 inh;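 active = fitted half-maximal concentration for signal loss at or below twice the highest dose tested, in every separate run, actives reach about 64 µM in these data; inconclusive = runs disagree, or flat partial signal loss, or poor fit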
Of the large screens only hits and unclear results are named; the others gave an inactive call (follow-up assays come after a bar, where shown). This is a sample that favours compounds with a hit; in the whole collection about 1.9% have one here.

CC1CCCCN1CC(=O)Nc1ccc(N2CCCCCC2)cc1 (stereo not given)	RAD52 inh 93 (no result: Cneo AK release, PglD inh, RAD54 inh) | DNA binder FP inactive
OC(CN1CCNCC1)Cn1c2ccccc2c2ccccc21 (stereo not given)	RAD52 inh 79 | DNA binder FP inactive
O=C(CN1CCC(NC(=O)C2CCCCC2)CC1)Nc1ccccc1	none
CC(Sc1nnc(NC(=O)c2cc3ccccc3oc2=O)s1)c1ccccc1 (stereo not given)	RAD52 inh 53.4 (no result: PglD inh) | DNA binder FP inactive
COc1ccccc1NC(=O)N[C@H]1CC[C@H](CCNS(=O)(=O)c2ccc(C)cc2)O[C@H]1CO	none (no result: Cneo AK release, PglD inh, RAD54 inh)
COC(=O)C1=CN(Cc2ccc(C)cc2)C=C(C(=O)OC)C1c1cc(OC)c(OC)c(OC)c1	RAD52 inh 95 | DNA binder FP inactive
CC(C)[C@@H]1CC=CC[C@@H](C)Oc2ccccc2C(=O)N(C)[C@H](C)C(=O)N1 (mixture of isomers)	none (no result: Cneo AK release, RAD52 inh, PglD inh, RAD54 inh)
Cc1ccc(-c2ccc3c(c2)O[C@@H](CN(C)Cc2ccc(F)cc2)[C@H](C)CN([C@@H](C)CO)S3(=O)=O)cc1	none
COc1ccc(OCC(O)CN2CCC(CN3C(=O)c4cccc5cccc(c45)C3=O)CC2)cc1 (stereo not given)	RAD52 inh 96 (no result: Cneo AK release, PglD inh, RAD54 inh) | DNA binder FP inactive
CCc1c(C)nc(Nc2nc(C)c3cc(OC)ccc3n2)[nH]c1=O	none (no result: rRNA inh HTS, RAD52 inh)
CN(C)CCCNc1ncnc2oc(-c3ccccc3)c(-c3ccccc3)c12	none | DNA binder FP inactive
CC(C)n1nnnc1C1c2ccccc2C(=O)N1Cc1cccs1 (stereo not given)	none (no result: Cneo AK release, PglD inh, RAD54 inh)
c1ccc2c(c1)C1=NCCN1c1ccccc1-2	RAD52 inh 82 (no result: Cneo AK release, PglD inh, RAD54 inh) | DNA binder FP inconclusive
CCN(CC)CCNC(=O)c1cc2c(-c3cccc(OC)c3)nn(C)c2s1	RAD52 inh 68 (no result: Cneo AK release, PglD inh, RAD54 inh) | DNA binder FP inactive
CCN(C)c1cc2c(c3c1ccn3C)C1CCC2C1 (stereo not given)	RAD52 inh 70 (no result: rRNA inh HTS) | DNA binder FP inactive
COCCNCC(O)CON=C1c2ccccc2-c2ccccc21 (stereo not given)	none (no result: Cneo AK release, PglD inh, RAD54 inh)
C[C@@H]1CCCCO[C@@H](CN(C)Cc2ccc(C(=O)Nc3ccccc3N)cc2)[C@@H](C)CN([C@H](C)CO)C(=O)c2cc(NS(=O)(=O)c3cn(C)cn3)ccc2O1	none (no result: Cneo AK release, PglD inh, RAD54 inh)
COc1ccc(NC(=O)CN(C)C(=O)CSc2ccc3c(c2)OCCO3)cc1	none
CCN1CCN(CCCNC(=O)c2ccc(/C=C3/Sc4ccccc4N(Cc4ccccc4F)C3=O)cc2)CC1	RAD52 inh 76, RAD54 inh 54 | DNA binder FP inactive
CCCN(C)C[C@H]1Oc2ncc(-c3ccccc3F)cc2C(=O)N([C@H](C)CO)C[C@@H]1C	none
CC(=O)N1CCN(c2ccc(N)cc2)CC1	RAD52 inh 58 | DNA binder FP inactive
CCOc1cccc2sc(N(CCN(CC)CC)C(=O)c3ccc(S(=O)(=O)N4CCCCC4)cc3)nc12	none (no result: Cneo AK release, PglD inh, RAD54 inh)
O=C(Cc1cccs1)N/N=C/c1ccccc1	none (no result: rRNA inh HTS)
C[C@@H]1CN([C@H](C)CO)C(=O)c2ccccc2-c2ccccc2CO[C@@H]1CN(C)S(=O)(=O)Cc1ccccc1	none (no result: Cneo AK release, RAD52 inh, PglD inh, RAD54 inh)
CCC(=O)c1ccc2c(c1)N(CCCN(C)C)c1ccccc1S2	RAD52 inh 70 (no result: rRNA inh HTS) | DNA binder FP inactive
COc1ccccc1C#Cc1ccc2c(c1)[C@@H]1[C@@H](CCN1C(=O)c1ccccc1)[C@H](CO)N2	none (no result: Cneo AK release, PglD inh, RAD54 inh)
CC1=C(C(=O)OCC2CCCCC2)C(c2cccc(O)c2)NC(=O)N1 (stereo not given)	none (no result: rRNA inh HTS, RAD52 inh)
CCC[C@@H](CN1CCC[C@H]1CN1C(N)=NC[C@H]1CC(C)C)N1C[C@@H](Cc2ccccc2)N(CCCC2CCCC2)C1=N	RAD52 inh 58.5 (no result: rRNA inh HTS) | DNA binder FP inactive
CN(C)C(=O)c1ccc(-c2ccc3n(c2=O)C[C@@H]2[C@@H](CO)[C@H](C(=O)NCCc4ccccc4)N[C@H]32)cc1	none
CCOC(=O)c1nc(C)sc1-c1ccnn1S(=O)(=O)c1ccccc1C(F)(F)F	none (no result: rRNA inh HTS)
COc1ccc2nc(C)cc(Nc3ccc(N4CCN(C)CC4)cc3)c2c1	RAD52 inh 100, RAD54 inh 98 | DNA binder FP 42µM
CNC[C@@H]1Oc2ccc(NS(=O)(=O)c3ccc(Cl)cc3)cc2CC(=O)N([C@@H](C)CO)C[C@H]1C	none
CCCCCCCCCCCCCCCC[n+]1ccccc1	RAD52 inh 93, RAD54 inh 55 | DNA binder FP inconclusive
O=C(CNC(=O)c1ccco1)N/N=C/c1c[nH]c2ccccc12	none
Cc1cccn2c(=O)c3cc(C(=O)NC(C)c4ccccc4)c(=N)n(CCCn4ccnc4)c3nc12 (stereo not given)	RAD52 inh 68 (no result: Cneo AK release, PglD inh, RAD54 inh) | DNA binder FP inactive
COc1ccc2c3c([nH]c2c1)[C@@H](CO)N(C(=O)c1ccccn1)CC31CN(C(=O)C2CCCC2)C1	none (no result: Cneo AK release, PglD inh, RAD54 inh)
Cn1c(N=Nc2ccc(N3CCOCC3)cc2)[n+](C)c2ccccc21	RAD52 inh 103, RAD54 inh 92 | DNA binder FP 11µM
CCN(CC)CC(O)Cn1c(C)c(-c2ccccc2)c2cc([N+](=O)[O-])ccc21 (stereo not given)	RAD52 inh 64 | DNA binder FP inactive
CN(CCCCCCCCCCN(C)C(=O)Oc1cccc([N+](C)(C)C)c1)C(=O)Oc1cccc([N+](C)(C)C)c1	RAD52 inh 51.6 | DNA binder FP inactive
CN(C)CCNC(=O)c1ccccc1-c1cc2ccccc2c(=O)o1	none
COc1nc(N=C(N)N)nc2ccc(C)cc12	RAD52 inh 79 (no result: Cneo AK release, PglD inh, RAD54 inh) | DNA binder FP inactive
CCN(CC)c1ccc(C(=C2C=CC(=[N+](CC)CC)C=C2)c2ccc(N(CC)CC)cc2)cc1	RAD52 inh 52 (no result: rRNA inh HTS) | DNA binder FP inactive
CCN(CC)CCCNC(=O)c1cc(Nc2ccc(OC)cc2OC)nc2ccccc12	none | DNA binder FP inactive
COc1ccc2c3c(n(C)c2c1)[C@H](CO)NCC31CCN(Cc2ccccc2Cl)CC1	none (no result: Cneo AK release, RAD52 inh, PglD inh, RAD54 inh)
CCCCCCCCCCCCCCCC[n+]1cccc2ccccc21	RAD52 inh 90 (no result: Cneo AK release, PglD inh, RAD54 inh) | DNA binder FP 32µM
Cc1noc(NC(=O)c2ccc(Cl)cc2)c1Cl	none (no result: Cneo AK release, PglD inh, RAD54 inh)

Source: PubChem (Broad Institute)
